pIC50: −log10 of the molar value. Calls of active or inactive are those of the source. The calls are words filed in the database; no cut-off is given here.
Tests used:
[1] = target: Protein-tyrosine kinase 2-beta (Homo sapiens, UniProt Q14289); assay: Inhibition of Pyk2 kinase (unknown origin) by bioluminescent ADP-Glo kinase assay
Procedure, shortened: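 ADP-Glo luminescent read-out of ADP formation, run per kit instructions; inhibitors tested as 8-point half-log dilution series, 1 uM down to 0.316 nM. IC50 obtained by fitting dose–response curves with an [inhibitor] vs normalized response model; each compound tested at least 3 times.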

Mus musculus = assay: In vivo inhibition of Glucocorticoid-induced bone loss in C57BL/6 mouse assessed as prevention of bone loss by measuring increase in bone mineral density at 10 mg/kg/day, po treatment initiated 3 days prior to glucocorticoid challenge measured after 2 weeks; assay type: functional, organism-based; details: time 17.0 day
Procedure, shortened: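 Female C57BL/6 mice, 4 months old, randomized; oral gavage 10 mg/kg 5 times per week, starting 3 days before subcutaneous slow-release pellet (placebo or prednisolone 2.1 mg/kg/d). Total-body BMD (head and tail excluded) by DEXA after 2 weeks; analysis blinded. Two-way ANOVA with Tukey post hoc, N = 9–10.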

[2] = Toxicity in Glucocorticoid-induced C57BL/6 mouse bone loss model assessed as adverse effect by measuring mouse with skin lesions at 10 mg/kg/day, po treatment initiated 3 days prior to glucocorticoid challenge measured after 2 weeks; assay type: organism-based; details: in vivo, 408 h, time 17 day
Procedure, shortened: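 Female C57BL/6 mice, 4 months old; oral gavage 10 mg/kg 5 times per week from 3 days before placebo or prednisolone (2.1 mg/kg/d) pellet implantation. Mice scored for development of skin lesions during the study.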

[3] = Toxicity in Glucocorticoid-induced C57BL/6 mouse bone loss model assessed as adverse effect at 10 mg/kg/day, po treatment initiated 3 days prior to glucocorticoid challenge measured after 2 weeks; assay type: organism-based; details: in vivo, 408 h, time 17 day
[4] = Toxicity in Glucocorticoid-induced C57BL/6 mouse bone loss model assessed as circulating organ toxicity in serum by measuring Albumin at 10 mg/kg/day, po treatment initiated 3 days prior to glucocorticoid challenge measured after 2 weeks; assay type: organism-based; details: in vivo, 408 h, time 17 day
Procedure, shortened: (§1)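 Same mouse regimen: 4-month-old female C57BL/6, gavage 10 mg/kg 5×/week, prednisolone 2.1 mg/kg/d or placebo pellets. At study end, blood collected after isoflurane sedation and euthanasia. 14-parameter Comprehensive Diagnostic Profile analyser panel on plasma. Untreated and vehicle mice served as controls. N = 9–10, mean ± SD.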

[5] = Toxicity in Glucocorticoid-induced C57BL/6 mouse bone loss model assessed as circulating organ toxicity in serum by measuring alkaline phosphatase at 10 mg/kg/day, po treatment initiated 3 days prior to glucocorticoid challenge measured after 2 weeks; assay type: organism-based; details: in vivo, 408 h, time 17 day; procedure, shortened: as §1
[6] = Toxicity in Glucocorticoid-induced C57BL/6 mouse bone loss model assessed as circulating organ toxicity in serum by measuring […] at 10 mg/kg/day, po treatment initiated 3 days prior to glucocorticoid challenge measured after 2 weeks; assay type: organism-based; details: in vivo, 408 h, time 17 day; procedure, shortened: as §1
[7] = Toxicity in Glucocorticoid-induced C57BL/6 mouse bone loss model assessed as circulating organ toxicity in serum by measuring amylase at 10 mg/kg/day, po treatment initiated 3 days prior to glucocorticoid challenge measured after 2 weeks; assay type: organism-based; details: in vivo, 408 h, time 17 day; procedure, shortened: as §1
[8] = Toxicity in Glucocorticoid-induced C57BL/6 mouse bone loss model assessed as circulating organ toxicity in serum by measuring blood urea nitrogen at 10 mg/kg/day, po treatment initiated 3 days prior to glucocorticoid challenge measured after 2 weeks; assay type: organism-based; details: in vivo, 408 h, time 17 day; procedure, shortened: as §1
[9] = Toxicity in Glucocorticoid-induced C57BL/6 mouse bone loss model assessed as circulating organ toxicity in serum by measuring calcium at 10 mg/kg/day, po treatment initiated 3 days prior to glucocorticoid challenge measured after 2 weeks; assay type: organism-based; details: in vivo, 408 h, time 17 day; procedure, shortened: as §1
[10] = Toxicity in Glucocorticoid-induced C57BL/6 mouse bone loss model assessed as circulating organ toxicity in serum by measuring creatinine at 10 mg/kg/day, po treatment initiated 3 days prior to glucocorticoid challenge measured after 2 weeks; assay type: organism-based; details: in vivo, 408 h, time 17 day; procedure, shortened: as §1
[11] = Toxicity in Glucocorticoid-induced C57BL/6 mouse bone loss model assessed as circulating organ toxicity in serum by measuring glucose at 10 mg/kg/day, po treatment initiated 3 days prior to glucocorticoid challenge measured after 2 weeks; assay type: organism-based; details: in vivo, 408 h, time 17 day; procedure, shortened: as §1
[12] = Toxicity in Glucocorticoid-induced C57BL/6 mouse bone loss model assessed as circulating organ toxicity in serum by measuring potassium at 10 mg/kg/day, po treatment initiated 3 days prior to glucocorticoid challenge measured after 2 weeks; assay type: organism-based; details: in vivo, 408 h, time 17 day; procedure, shortened: as §1
[13] = Toxicity in Glucocorticoid-induced C57BL/6 mouse bone loss model assessed as circulating organ toxicity in serum by measuring sodium at 10 mg/kg/day, po treatment initiated 3 days prior to glucocorticoid challenge measured after 2 weeks; assay type: organism-based; details: in vivo, 408 h, time 17 day; procedure, shortened: as §1
[14] = Toxicity in Glucocorticoid-induced C57BL/6 mouse bone loss model assessed as circulating organ toxicity in serum by measuring phosphorus at 10 mg/kg/day, po treatment initiated 3 days prior to glucocorticoid challenge measured after 2 weeks; assay type: organism-based; details: in vivo, 408 h, time 17 day; procedure, shortened: as §1
[15] = Toxicity in Glucocorticoid-induced C57BL/6 mouse bone loss model assessed as circulating organ toxicity in serum by measuring total bilirubin at 10 mg/kg/day, po treatment initiated 3 days prior to glucocorticoid challenge measured after 2 weeks; assay type: organism-based; details: in vivo, 408 h, time 17 day; procedure, shortened: as §1
[16] = Toxicity in Glucocorticoid-induced C57BL/6 mouse bone loss model assessed as circulating organ toxicity in serum by measuring Total protein at 10 mg/kg/day, po treatment initiated 3 days prior to glucocorticoid challenge measured after 2 weeks; assay type: organism-based; details: in vivo, 408 h, time 17 day; procedure, shortened: as §1

Chain of Protein-tyrosine kinase 2-beta (Q14289 whole entry): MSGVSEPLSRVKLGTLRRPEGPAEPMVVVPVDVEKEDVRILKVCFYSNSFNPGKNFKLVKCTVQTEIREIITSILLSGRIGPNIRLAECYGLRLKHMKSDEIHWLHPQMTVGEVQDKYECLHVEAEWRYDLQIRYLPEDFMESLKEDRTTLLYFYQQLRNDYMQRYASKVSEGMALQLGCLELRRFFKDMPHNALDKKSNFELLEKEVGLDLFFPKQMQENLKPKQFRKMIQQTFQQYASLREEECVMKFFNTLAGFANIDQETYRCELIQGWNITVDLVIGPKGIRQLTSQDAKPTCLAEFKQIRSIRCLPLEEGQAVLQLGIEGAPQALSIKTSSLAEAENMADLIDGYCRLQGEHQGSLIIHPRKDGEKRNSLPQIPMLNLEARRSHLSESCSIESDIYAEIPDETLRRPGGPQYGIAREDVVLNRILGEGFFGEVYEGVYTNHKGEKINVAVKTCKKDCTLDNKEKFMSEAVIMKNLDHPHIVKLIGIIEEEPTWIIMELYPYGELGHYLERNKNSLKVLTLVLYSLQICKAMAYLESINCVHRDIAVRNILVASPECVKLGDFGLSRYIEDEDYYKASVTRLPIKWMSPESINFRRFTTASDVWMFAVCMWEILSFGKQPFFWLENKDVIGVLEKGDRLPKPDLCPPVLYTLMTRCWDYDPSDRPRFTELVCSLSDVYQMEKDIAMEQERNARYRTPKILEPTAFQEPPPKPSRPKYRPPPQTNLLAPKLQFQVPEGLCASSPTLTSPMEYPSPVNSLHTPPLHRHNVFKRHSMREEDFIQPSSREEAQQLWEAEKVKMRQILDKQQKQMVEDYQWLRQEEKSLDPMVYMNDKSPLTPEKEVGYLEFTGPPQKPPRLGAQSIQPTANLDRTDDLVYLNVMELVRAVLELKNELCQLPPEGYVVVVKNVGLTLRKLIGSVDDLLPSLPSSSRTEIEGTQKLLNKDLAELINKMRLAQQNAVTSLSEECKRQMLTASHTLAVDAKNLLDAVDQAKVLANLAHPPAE

With `CNC(=O)c1ccccc1Nc1nc(Nc2ccc(N3CCOCC3)cc2OC)ncc1Cl` the pIC50 [1] was 7.77, the Activity (Mus musculus) was “Active” and the Activity [2] was 15%.

`CNC(=O)c1ccccc1Nc1nc(Nc2ccc(N)cc2OC)ncc1Cl` showed a pIC50 [1] of 7.36.

In the case of `CNC(=O)c1ccccc1Nc1nc(Nc2ccc(OC(=O)CCCCC(=O)NCCCC(O)(P(=O)(O)O)P(=O)(O)O)cc2OC)ncc1Cl`, the Activity (Mus musculus) was “inactive” and the Activity [2] was “Non-Toxic”.

Work on `CNC(=O)c1ccccc1Nc1nc(Nc2ccc(N3CCC(O)CC3)cc2OC)ncc1Cl` yielded a pIC50 [1] of 6.99.

With `CNC(=O)c1ccccc1Nc1nc(Nc2ccc(NC(=O)CCCCC(=O)NCCCC(O)(P(=O)(O)O)P(=O)(O)O)cc2OC)ncc1Cl` the pIC50 [1] was 7.35, the Activity (Mus musculus) was “Active” and the Activity [3] was “Non-Toxic”. The Activity [4] was “Non-Toxic”, the Activity [5] was “Non-Toxic” and the Activity [6] was “Non-Toxic”. The Activity [7] was “Non-Toxic”, the Activity [8] was “Non-Toxic” and the Activity [9] was “Non-Toxic”. For the same compound, the Activity [10] was “Non-Toxic”, the Activity [11] was “Non-Toxic” and the Activity [12] was “Non-Toxic”. The Activity [13] was “Non-Toxic”, the Activity [14] was “Non-Toxic” and the Activity [15] was “Non-Toxic”. For the same compound, the Activity [16] was “Non-Toxic”.

Reference: ChEMBL document CHEMBL6127135, “Generation of BT-Amide, a Bone-Targeted Pyk2 Inhibitor, Effective via Oral Administration, for the Prevention of Glucocorticoid-Induced Bone Loss” (J Med Chem, 2024)
